# Source: PubChem BioAssay
# ABCB1 inh = human ABCB1 inhibition, ABCG2 as counter-screen; P08183; AID 1326; CCRF-Adr cells, JC-1 efflux, flow cytometry; 190,000 compounds, 0.067% hits; inhibition, % at 6.6 µM; in the data active = inhibition above about 40%;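 also: 0% = vehicle and 100% = reference inhibitor; higher value means more JC-1 retained so stronger ABCB1 efflux block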
# MT stabilize HCS = stabilizes microtubules in HeLa cells; 200,000 compounds, 0.83% hits; HeLa tubulin immunostaining HCS, 24 h; share of cells brighter than vehicle mean+2SD; % tubulin-high responders, % at 10 µM; AID 2205;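 active = plate Z-score above 3 for both tubulin-high and condensed-nucleus cell shares, with cell loss under 80%, at 10 µM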;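 also: anti alpha tubulin signal scored within the nucleus-defined area of each cell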
# ABCG2 inh = blocks JC-1 efflux by human ABCG2 transporter. Q9UNQ0. IgMXP3 cells, flow cytometry. inhibition, % at 6.6 µM. 190,000 compounds, 0.1% hits;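 active = inhibition above 80%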;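 also: 0% = DMSO and 100% = nicardipine control wells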
#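 Test system: IgMXP3 (ABCG2) plus far-red-tagged CCRF-Adr (ABCB1) cells / Amount: 3 million cells/mL in well / Reagent: JC-1 transporter substrate / Timing: 10 min compound exposure, 25 °C / Signal: flow cytometry, 530 nm JC-1 signal / Read-out: percent efflux inhibition, scaled nicardipine 100% to DMSO 0% / Benchmarks: nicardipine as high control, DMSO as low control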
# PKD1 kinase inh = blocks activity of human protein kinase D1; Q15139; PKD1 kinase fluorescence polarization assay; inhibition, % (concentration not given with the values); 200,000 compounds, 0.056% hits; AID 797; in the data active = inhibition above about 50%
# b-catenin transl = alters nuclear translocation of beta-catenin in HeLa cells. nuclear translocation activity, % at 5 µM. immunofluorescence imaging. 190,000 compounds, 0.3% hits;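 active = nuclear translocation activity above 50% at 5 µM, with a well cell count of 50 or more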;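 also: per-cell ratio of nuclear to cytoplasmic median beta-catenin stain intensity; plate controls were DMSO negative control for no effect and GSK-3 inhibitor IX positive control for full effect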
#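 Test system: HeLa cells, endogenous beta-catenin; Compound: single 5 µM dose plus 0.02–20 µM confirmation series; Times: compound exposure 24 h at 37°C; Signal: fluorescence imaging of beta-catenin antibody stain plus DAPI; Read-out: % activation, nuclear-to-cytoplasmic median beta-catenin signal ratio per cell.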
# ABCB1 single pt = inhibits human ABCB1 efflux, confirmed at single point. shares compounds with ABCG2 inh. CCRF-Adr cells, JC-1 efflux, flow cytometry. 270 compounds, 7% hits. AID 1451. inhibition, % at 6.6 µM;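 active = inhibition of pump activity above 50%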;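 also: 0% = DMSO and 100% = nicardipine full pump inhibition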
# ABCG2 single pt = inhibits human ABCG2 efflux, confirmed at single point. shares compounds with ABCG2 inh. IgMXP3 cells, JC-1 efflux, flow cytometry. inhibition, % at 6.6 µM. 270 compounds, 6% hits. AID 1453;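 active = inhibition above 50%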;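 also: 0% = DMSO wells and 100% = nicardipine pump inhibitor wells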
# IgMXP3 fluor = counter-screen for ABCG2 inhibitors: compound fluorescence in IgMXP3 cells; shares compounds with ABCG2 inh; compound autofluorescence 488/530 nm, flow; active compounds read high; fluorescence at 6.6 µM; 270 compounds, 30% hits;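 active = fluorescence in ABCG2-expressing cells above the plate's control-well mean plus 3 SD, cut at about 15 in these data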;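 also: median cell fluorescence with compound minus that of DMSO-treated control cells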
# CCRF autofluor = counter-screen for ABCB1 inhibitors: compound fluorescence in CCRF-Adr cells | shares compounds with ABCG2 inh | compound autofluorescence 488/530 nm, flow cytometry; active compounds read high | fluorescence at 6.6 µM | 270 compounds, 30% hits | AID 1483;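 active = fluorescence beyond the plate control mean plus 3 SD, with a fluorescence-to-maximum score over 2, cut at about 25 in these data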
# An asterisk follows results filed as active; x = no result given; + = active, no number. The list is not random: actives were taken first. Their share in the collection is about 1%.
SMILES,ABCB1 inh,MT stabilize HCS,ABCG2 inh,PKD1 kinase inh,b-catenin transl,ABCB1 single pt,ABCG2 single pt,IgMXP3 fluor,CCRF autofluor
CC1=Nc2ccccc2/C1=C\c1nc(-c2ccccc2)oc1O,1.3,1.5,2.1,-3.7,-4.7,x,x,x,x
COc1ccc(-c2csc(NC(=S)NC(=O)/C=C/c3ccco3)n2)cc1Br,x,x,x,x,-2.4,x,x,x,x
Nc1c(C(=O)C2CC2)sc2nc(-c3cccs3)cc(C(F)(F)F)c12,42.3*,2.4,35.3,-11.3,-6.4,-87.5,-7.2,92.2*,271*
CCCCn1c(O)c(N=Nc2ccccn2)c2ccccc21,2.3,2.5,79.0,-5.4,-1.1,0.2,51.4*,1.31,14.8
COc1cc(OC)cc(C(=O)N[C@H](C(=O)Nc2nc(-c3ccc(OC)c(OC)c3)cs2)C(C)C)c1,x,x,x,x,0.1,x,x,x,x
CCCCSc1nnc(-c2ccc(C)cc2)c2ccccc12,3.0,1.8,92.5*,-10.9,3.1,25.4,39.9,-2.19,-4.39
CCc1cccc(CC)c1NC(=O)c1cc(CN2C(=O)c3ccccc3C2=O)ccc1OC,56.9*,1.6,96.1*,-2.5,x,31.7,18.7,-1.69,0.21
O=c1cc(-c2ccc(C3CCCCC3)cc2)[nH][nH]1,-0.3,1.6,-0.3,-2.4,-4.7,x,x,x,x
Nc1ccc(Nc2nc(-c3cc4ccccc4oc3=O)cs2)cc1,-1.3,0.9,-2.3,-3.1,1.4,x,x,x,x
Cc1cc(C)c(NC(=O)/C=C\C(=O)O)c([N+](=O)[O-])c1,0.2,3.2,0.1,-4.8,-2.1,x,x,x,x
CCN1CCN(C2=CC3=CC(=C(C#N)C#N)CCC3CC2)CC1 (configuration not stated),69.6*,4.7,55.4,-4.8,0.2,23.4,45.5,34.7*,92.9*
Cc1ccc(-c2csc(N3CCC(NS(=O)(=O)c4ccc5c(c4)OCCO5)CC3)n2)cc1,0.7,3.9,4.8,-17.7,0.7,x,x,x,x
Cc1cccc(C(=O)Nc2cccc(OC(=O)c3cccc(C)c3)c2)c1,0.3,0.8,4.4,-11.5,-1.4,x,x,x,x
O=C(O)c1cc(C(=O)C2CC2)c[nH]1,0.1,3.0,-1.3,0.4,0.8,x,x,x,x
CNc1nc(SC)nc2ccccc12,-0.5,4.2,-0.1,3.0,0.6,x,x,x,x
CCOc1cc(N2CCOCC2)c(OCC)cc1NC(=O)COC(=O)c1cc(C)cc(C)c1,3.6,2.5,106.0*,-3.5,0.1,9.2,44.8,-1.99,-4.29
COCCCNC(=O)c1cccc(C(=O)NCCCOC)c1,1.0,3.6,1.6,-16.7,-3.1,x,x,x,x
N#CC(C#N)=C1C=C2C=C(N3CCOCC3)CCC2CC1 (configuration not stated),169.4*,3.9,52.9,-9.6,1.2,11.5,50.3*,7.66,24.9
COC(=O)c1sccc1NC(=S)N1C(C)CCCC1C (configuration not stated),-1.1,3.1,4.6,2.2,-0.5,x,x,x,x
O=c1c(/C=C(\O)c2ccccc2)nc2ccccc2n1-c1ccccc1,45.2*,2.1,44.4,-2.7,1.8,41.5,8.0,3.81,77.5*
Cc1ccccc1CN1CCc2c(OCC(=O)N3CCCc4ccccc43)cccc2C1=O,47.4*,1.6,51.8,-5.2,-3.0,28.8,36.2,21.6*,12.9
Cc1c(C(=O)OCC(=O)NCC2CCCO2)cccc1[N+](=O)[O-] (configuration not stated),0.3,5.1,4.9,4.7,0.2,x,x,x,x
CCN(CC)S(=O)(=O)c1ccc(C(=O)N(c2ccc(C)cc2)C2C=CS(=O)(=O)C2)cc1 (configuration not stated),37.3,5.3,19.1,9.7,2.2,1.6,0.9,3.61,-0.99
CC1(C)Cc2c(sc3c2c2ncnn2c2nnc(SCC(=O)NCc4ccco4)n32)CO1,0.2,1.8,1.0,-19.3,-1.7,x,x,x,x
CCOc1ccc(C(=O)OCn2nnc3ccccc3c2=O)cc1OC,2.5,2.3,9.1,-6.0,3.6,x,x,x,x
SMILES,ABCB1 inh,MT stabilize HCS,ABCG2 inh,PKD1 kinase inh,b-catenin transl,ABCB1 single pt,ABCG2 single pt,IgMXP3 fluor,CCRF autofluor
CN(CCCOc1ccccc1Br)Cc1ccccc1,56.1*,3.0,0.0,-2.9,0.8,-5.5,-8.7,112*,25.5*
Nn1c(Cc2cccc3ccccc23)nnc1SCc1ccc(Cl)c(Cl)c1,66.5*,3.8,81.7*,-8.4,x,1.0,17.4,0.36,-1.94
COc1cc(C(=O)NC(CCSC)C(=O)OCc2cc([N+](=O)[O-])cc3c2OCOC3)cc(OC)c1OC (configuration not stated),58.4*,4.6,24.7,-0.9,-0.9,20.5,12.9,1.91,0.01
CCOC(=O)c1sc(Nc2nc3cc4c(cc3s2)OCO4)cc1C,195.0*,4.4,175.3*,-5.3,2.2,2.2,15.6,-1.59,-2.24
CC(O)CNc1nc2c(c(=O)n(C)c(=O)n2C)n1Cc1cccc(Br)c1 (configuration not stated),1.2,4.5,91.3*,-10.4,-4.1,-37.9,34.9,11.8,114*
Cc1cc(N2CCOCC2)nc(NCc2ccccc2)n1,0.3,0.7,1.5,1.4,0.8,x,x,x,x
Nn1c(Cc2cccc3ccccc23)nnc1SCc1c(Cl)cccc1Cl,1.2,2.2,2.4,-0.4,0.3,x,x,x,x
Cc1nc2ccccn2c1-c1csc(NCc2ccco2)n1,0.9,4.6,5.4,-17.7,0.1,x,x,x,x
CCOC(=O)/C(C#N)=C\c1cc(C)n(-c2ccccc2)c1C,3.8,2.5,80.8*,-7.5,-0.8,4.0,26.1,-1.24,-2.09
CCOC(=O)CSc1nc2cc(C)cc(C)c2cc1C#N,2.2,3.6,98.7*,0.2,-4.4,1.0,16.0,61*,0.71
Cc1cc(C)nc(-n2nc(C)c3c(C(F)(F)F)cc(=O)[nH]c32)n1,3.5,1.3,72.3,-6.3,0.0,-0.2,32.5,3.56,7.16
CC(=O)c1sc(Nc2nc3cc4c(cc3s2)OCO4)nc1C,-0.7,4.3,-6.3,6.5,-2.9,x,x,x,x
S=C1NCN(C2CCCCC2)CN1Cc1ccccc1,0.1,4.3,0.4,-0.4,-3.1,x,x,x,x
CCOc1ccc(OCC)c(NC(=O)CN2CCN(c3ccc(C)cc3C)CC2)c1,2.7,1.6,80.9*,-14.6,-0.7,10.6,31.8,8.76,-1.84
